The source made the active and inactive calls. No cut-off for these calls is given here.

The subject of one assay is MCF7. Put plainly: Cell cycle arrest in human MCF7 cells assessed as accumulation at S phase using propidium iodide staining at 4 uM after 24 hrs by flow cytometry. It is filed as functional. The method in brief: (§1)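 MCF-7 cells (5 × 10⁵ per 60 mm dish) grown 24 h, then exposed to 4 µM compound for a further 24 h; DMSO-treated control. Cells trypsinised, fixed in ice-cold 70% ethanol at 4 °C for 30 min, RNase-treated (1 mg/mL, 37 °C, 30 min), stained with propidium iodide/citrate/Triton X-100. DNA content read on 20,000 events by flow cytometry; percent cells per phase reported.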
Background: A flow cytometer gives signals particle by particle.
As to `C[C@]12CC[C@@H]3c4ccc(O)cc4CC[C@H]3[C@@H]1CC[C@@H]2O` [ESTRADIOL], the Activity was 25.26%.

For `COc1cc2c(cc1O)N=C[C@@H]1CCCN1C2=O`, the Activity stood at 13%.

The subject of another assay is A2780. Put plainly: Cytotoxicity against human A2780 cells by sulforhodamine B method. It is filed as functional.
`COc1cc2c(cc1O)N=C[C@@H]1CCCN1C2=O` registered a GI50 of 140 nM.

For another assay, the system named is MCF7. In words: Cell cycle arrest in human MCF7 cells assessed as accumulation at G0 phase using propidium iodide staining at 4 uM after 24 hrs by flow cytometry. The format is functional. The method in brief: as §1
`C[C@]12CC[C@@H]3c4ccc(O)cc4CC[C@H]3[C@@H]1CC[C@@H]2O` [ESTRADIOL]: the Activity is recorded as 0.83%.

Take `COc1cc2c(cc1O)N=C[C@@H]1CCCN1C2=O`: the Activity came to 8.5%.

The next assay relates to A549. In words: Cytotoxicity against human A549 cells by sulforhodamine B method. The format is functional.
`COc1cc2c(cc1O)N=C[C@@H]1CCCN1C2=O` yielded a GI50 of 160 nM.

Another assay has as its system COLO 205. In words: Cytotoxicity against human COLO205 cells by sulforhodamine B method. The format is functional.
With `COc1cc2c(cc1O)N=C[C@@H]1CCCN1C2=O`, it took 110 nM to inhibit growth by half (GI50).

The subject of a further assay is KB. In words: Cytotoxicity against human KB cells by sulforhodamine B method. It is filed as functional. A general note: Sulforhodamine B stains cellular protein and so reports cell mass.
In turn, `COc1cc2c(cc1O)N=C[C@@H]1CCCN1C2=O` returned a GI50 of 170 nM.

A further assay relates to MCF7. Put plainly: Cell cycle arrest in human MCF7 cells assessed as accumulation at G2/M phase using propidium iodide staining at 4 uM after 24 hrs by flow cytometry. The format is functional. Put shortly:
as §1
As to `C[C@]12CC[C@@H]3c4ccc(O)cc4CC[C@H]3[C@@H]1CC[C@@H]2O` [ESTRADIOL], the Activity is on record as 23.8%.

As for `COc1cc2c(cc1O)N=C[C@@H]1CCCN1C2=O`, the Activity turned out to be 4.83%.

In a further assay the test system is MCF7. Put plainly: Cytotoxicity against human MCF7 cells by sulforhodamine B method. The format is functional.
Regarding `COc1cc2c(cc1O)N=C[C@@H]1CCCN1C2=O`, it took 170 nM to inhibit growth by half (GI50).

For the next assay, the system named is HOP-62. In words: Cytotoxicity against human HOP62 cells by sulforhodamine B method. The format is functional.
Regarding `COc1cc2c(cc1O)N=C[C@@H]1CCCN1C2=O`, growth was halved (GI50) at 150 nM.

Another assay deals with MCF7. In words: Cell cycle arrest in human MCF7 cells assessed as accumulation at G1 phase using propidium iodide staining at 4 uM after 24 hrs by flow cytometry. It is filed as functional. Put shortly: as §1
Consider `C[C@]12CC[C@@H]3c4ccc(O)cc4CC[C@H]3[C@@H]1CC[C@@H]2O` [ESTRADIOL], for which the Activity came to 50%.

Turning to `COc1cc2c(cc1O)N=C[C@@H]1CCCN1C2=O`, the Activity was found to be 73.66%.

System in the next assay: not listed separately
In words: Cytotoxicity against human Gurav cells by sulforhodamine B method. The format is functional.
`COc1cc2c(cc1O)N=C[C@@H]1CCCN1C2=O` showed a concentration for 50% growth inhibition (GI50) of 160 nM.

The test system of the next assay is SiHa. Put plainly: Cytotoxicity against human SiHa cells by sulforhodamine B method. The format is functional.
Molecule `COc1cc2c(cc1O)N=C[C@@H]1CCCN1C2=O` gave a GI50 of 170 nM.

The next assay relates to MCF7. In words: Reduction in Cdk1 protein level in human MCF7 cells at 4 uM after 24 hrs by Western blot analysis. The format is functional, cell-based. Put shortly: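 MCF-7 cells (5 × 10⁵ per 60 mm dish) grown 24 h, then treated at 4 µM for 24 h. Lysis in ice-cold RIPA buffer with protease/phosphatase inhibitors; protein measured by Bradford. Fifty µg per lane resolved on 12% SDS-PAGE and transferred to PVDF. Blocked 2 h, primary antibody overnight at 4 °C, chemiluminescent detection; β-actin as loading control.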
For `C[C@]12CC[C@@H]3c4ccc(O)cc4CC[C@H]3[C@@H]1CC[C@@H]2O` [ESTRADIOL], the result was Active.

Consider `COc1cc2c(cc1O)N=C[C@@H]1CCCN1C2=O`, for which the outcome was Active.

The test system of the next assay is MCF7. In words: Cytotoxicity against human MCF7 cells at 4 uM after 24 hrs by MTT assay. The format is functional, cell-based. Put shortly: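 MCF-7 cells seeded at 10,000 per well, incubated overnight, then treated at 4 µM for 24 h; DMSO control. Medium replaced with MTT, 2 h at 37 °C. Formazan solubilised in extraction buffer, absorbance read at 570 nm, expressed as percent viability.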
As to `C[C@]12CC[C@@H]3c4ccc(O)cc4CC[C@H]3[C@@H]1CC[C@@H]2O` [ESTRADIOL], the result was Active.

For `COc1cc2c(cc1O)N=C[C@@H]1CCCN1C2=O`, the outcome was Active.

The test system of a further assay is PC-3. Put plainly: Cytotoxicity against human PC3 cells by sulforhodamine B method. The format is functional.
For the molecule `COc1cc2c(cc1O)N=C[C@@H]1CCCN1C2=O`, growth was halved (GI50) at 200 nM.

The term GI50 denotes the concentration giving 50% growth inhibition.

The values above are taken from ChEMBL document CHEMBL1765029, “Synthesis and biological evaluation of estradiol linked pyrrolo[2,1-c][1,4]benzodiazepine (PBD) conjugates as potential anticancer agents” (2011).
